In ChEMBL document CHEMBL5104108, “Concise synthesis and biological activity evaluation of novel pyrazinyl-aryl urea derivatives against several cancer cell lines, which can especially induce T24 apoptotic and necroptotic cell death” (RSC Med Chem, 2022):
The source made the active and inactive calls. The rule behind the calls is not given here.

Legend:
T-24 [1] = test: Down-regulation of VEGFR-1 mRNA expression in human T24 cells at 5 to 10 uM measured by RT-PCR analysis; type: functional, cell-based; settings: dose 5-10 µM
HepG2 = test: Antiproliferative activity against human HepG2 cells measured after 48 hrs by MTT assay; type: functional, cell-based; settings: HepG2, 48 h
Summary of the method: (§1)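 Cells seeded 5 × 10^3 per well, grown overnight at 37 °C, then exposed to compound at final 1–40 μM (1, 2.5, 5, 7.5, 10, 12.5, 15, 20, 30, 40 μM) for the stated period. MTT added, 4 h at 37 °C, formazan dissolved in DMSO, absorbance read. IC50 = concentration killing 50% of cells relative to untreated control; mean ± S.D. of four independent experiments.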

T-24 [2] = test: Down-regulation of MLKL expression in human T24 cells at 7.5 to 10 uM measured in presence of 60 uM Nec-1 after 16 hrs by Western blot analysis; type: functional, cell-based; settings: dose 7.5-10 µM
Summary of the method: (§2)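 T24 cells co-incubated 16 h with or without Nec-1 (60 μM). Lysates quantified by BCA, 40 μg protein resolved by SDS-PAGE, transferred to PVDF, probed with primary and peroxidase-conjugated secondary antibodies, detected by ECL. Band gray values normalized to β-actin loading control.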

T-24 [3] = test: Induction of apoptosis in human T24 cells assessed as increase in Cytochrome c expression at 5 to 7.5 uM measured by Western blot analysis; type: functional, cell-based; settings: dose 5-7.5 µM
Summary of the method: (§3)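 Apoptosis-related proteins measured by Western blot in T24 lysates: 40 μg protein per lane by SDS-PAGE, PVDF transfer, primary and peroxidase-linked secondary antibodies, ECL detection, densitometry of gray values with β-actin as loading control.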

T-24 [4] = test: Induction of necroptosis in human T24 cells assessed as necrotic cells at 7.5 to 12.5 uM measured after 16 hrs by flow cytometry analysis; type: functional, cell-based; settings: dose 7.5-12.5 µM
Summary of the method: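 T24 cells in 60 mm dishes treated at 37 °C for 16 h with or without Nec-1 (60 μM). Washed thrice in PBS, then stained with Annexin V-FITC/PI for 15 min at room temperature in the dark. Flow cytometry, ≥1 × 10^4 events. Necrotic fraction taken as Annexin−/PI+. Done in triplicate.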

T-24 [5] = test: Down-regulation of RIPK1 expression in human T24 cells at 7.5 to 10 uM measured in presence of 60 uM Nec-1 after 16 hrs by Western blot analysis; type: functional, cell-based; settings: dose 7.5-10 µM; summary of the method: as §2
T-24 [6] = test: Up-regulation of RIPK2 expression in human T24 cells at 7.5 to 10 uM measured after 16 hrs by Western blot analysis; type: functional, cell-based; settings: dose 7.5-10 µM
[7] = Absorption rate constant in Sprague-Dawley rat at 6 mg/kg, IG measured HPLC analysis; type: ADME, organism-based; settings: in vivo, po
T-24 [8] = test: Up-regulation of caspase-8 mRNA expression in human T24 cells at 2.5 to 7.5 uM measured after 10 hrs by RT-PCR analysis; type: functional, cell-based; settings: dose 2.5-7.5 µM
[9] = Half-life in Sprague-Dawley rat at 12 mg/kg, IG measured HPLC analysis; type: ADME, organism-based; settings: in vivo, po
T-24 [10] = test: Induction of apoptosis in human T24 cells assessed as decrease in Bcl-2 expression at 5 to 7.5 uM measured by Western blot analysis; type: functional, cell-based; settings: dose 5-7.5 µM; summary of the method: as §3
T-24 [11] = test: Induction of apoptosis in human T24 cells assessed as increase in Bax expression at 5 to 7.5 uM measured by Western blot analysis; type: functional, cell-based; settings: dose 5-7.5 µM; summary of the method: as §3
T-24 [12] = test: Up-regulation of RIPK3 expression in human T24 cells at 2.5 to 7.5 uM measured by ELISA assay; type: functional, cell-based; settings: dose 2.5-7.5 µM
Summary of the method: (§4)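 T24 cells pretreated, collected, diluted in PBS, counted and stored overnight at −20 °C. After membrane disruption, lysates centrifuged at 5000 × g for 5 min (4 °C). RIPK1, RIPK3 and MLKL levels then measured with ELISA kits.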

[13] = MRT (0 to 48 hrs) in Sprague-Dawley rat at 12 mg/kg, IG measured HPLC analysis; type: ADME, organism-based; settings: in vivo, po
Summary of the method: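 Fasted (12 h) male-unspecified Sprague-Dawley rats (250 ± 20 g), n = 6 per group. Single intragastric dose of suspension (2 mg mL−1 in Tween 80/0.9% NaCl 1.5:5 v/v). Orbital blood drawn at 0.5–48 h and plasma assayed by reversed-phase C18 HPLC-UV. One-compartment fit, weight 1.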

T-24 [14] = test: Induction of apoptosis in human T24 cells assessed as increase in cleaved caspase-3 expression at 0 to 5 uM measured by Western blot analysis; type: functional, cell-based; settings: dose 0-5 µM; summary of the method: as §3
T-24 [15] = test: Induction of necroptosis in human T24 cells assessed as viable cells at 12.5 uM and measured by trypan blue exclusion assay; type: functional; settings: read-out: Activity
Summary of the method: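 T24 cells (2 × 10^5/well) exposed for 16 h with or without Nec-1 (60 μM), then stained with trypan blue. Viable and dead cells counted. Result given as % viable cells relative to untreated control.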

[16] = AUC (0 to 48 hrs) in Sprague-Dawley rat at 12 mg/kg, IG measured HPLC analysis; type: ADME, organism-based; design: time < 48 hr, dose 12 mg/kg, route ig; settings: in vivo, po
T-24 [17] = test: Induction of apoptosis in human T24 cells assessed as apoptotic cells at 5 uM measured after 10 hrs by Annexin-V/FITC and propidium iodide staining based flow cytometry analysis; type: functional
Summary of the method: (§5)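 T24 cells in 60 mm dishes treated 10 h at 37 °C, collected, PBS-washed, resuspended in binding buffer, stained with Annexin V-FITC and PI for 15 min at room temperature in the dark. At least 1 × 10^4 events per sample by flow cytometry; apoptotic cells = early (Annexin+/PI−) plus late (Annexin+/PI+). Triplicate experiments.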

T-24 [18] = test: Antiproliferative activity against human T24 cells measured after 24 hrs by MTT assay; type: functional, cell-based; settings: T-24, 24 h; summary of the method: as §1
T-24 [19] = test: Induction of apoptosis in human T24 cells assessed as apoptotic cells at 7.5 uM measured after 10 hrs by Annexin-V/FITC and propidium iodide staining based flow cytometry analysis; type: functional; summary of the method: as §5
[20] = Antiproliferative activity against human HCV-29 cells measured after 48 hrs by MTT assay; type: functional, cell-based; settings: HCV-29, 48 h; summary of the method: as §1
T-24 [21] = test: Induction of apoptosis in human T24 cells assessed as increase in caspase-8 expression at 0 to 5 uM measured by Western blot analysis; type: functional, cell-based; settings: dose 0-5 µM; summary of the method: as §3
T-24 [22] = test: Up-regulation of MLKL expression in human T24 cells at 7.5 to 10 uM measured after 16 hrs by Western blot analysis; type: functional, cell-based; settings: dose 7.5-10 µM
T-24 [23] = test: Antiproliferative activity against human T24 cells measured after 72 hrs by MTT assay; type: functional, cell-based; settings: T-24, 72 h; summary of the method: as §1
T-24 [24] = test: Down-regulation of VEGFR-2 mRNA expression in human T24 cells at 5 to 10 uM measured by RT-PCR analysis; type: functional, cell-based; settings: dose 5-10 µM
T-24 [25] = test: Up-regulation of RIPK3 expression in human T24 cells at 7.5 to 10 uM measured after 16 hrs by Western blot analysis; type: functional, cell-based; settings: dose 7.5-10 µM
T-24 [26] = test: Down-regulation of VEGFR-1 mRNA expression in human T24 cells at 7.5 uM measured in presence of 25 uM apatinib by RT-PCR analysis; type: functional, cell-based
T-24 [27] = test: Up-regulation of MLKL expression in human T24 cells at 2.5 to 7.5 uM measured by ELISA assay; type: functional, cell-based; settings: dose 2.5-7.5 µM; summary of the method: as §4

O=C(Nc1ccc(C(F)(F)F)cc1)Nc1cccc(CNc2nccnc2Cl)c1
Activity (T-24 [1]): Active | IC50 (HepG2): 5.05 µM | Activity (T-24 [2]): Active | Activity (T-24 [3]): Active | Activity (T-24 [4]): Active | Activity (T-24 [5]): Active | Activity (T-24 [6]): Active | Ka [7]: 0.098 h⁻¹ | Activity (T-24 [8]): Active | half-life [9]: 7.17 h | Activity (T-24 [10]): Active | Activity (T-24 [11]): Active | Activity (T-24 [12]): Active | MRT last [13]: 10.3 h | Activity (T-24 [14]): Active | viability at 12.5 µM (T-24 [15]): 24.8% | AUC(0-t) at 48 h [16]: 75800 ng·h/mL | Activity (T-24 [17]): 14.83% | IC50 (T-24 [18]): 9.18 µM | Activity (T-24 [19]): 21.41% | IC50 [20]: 30 µM | Activity (T-24 [21]): Active | Activity (T-24 [22]): Active | IC50 (T-24 [23]): 3.55 µM | Activity (T-24 [24]): Active | Activity (T-24 [25]): Active | Activity (T-24 [26]): Active | Activity (T-24 [27]): Active
